6 compounds from ChEMBL document CHEMBL1125814, “Folic acid analogues lacking the 2-carbon are substrates for folylpolyglutamate synthetase and inhibit cell growth” (J Med Chem, 1991) can be followed below.

The test system of one series is L1210. Nature of the series: Compound was tested for inhibition of L1210 cell growth. Type of series: functional, cell-based. Conditions: Mus musculus. In outline: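 Exponentially growing L1210 mouse leukemia cells seeded at (2.0–2.5) × 10^4/mL in RPMI-1640 with 10% dialyzed fetal bovine serum. Compound added in phosphate-buffered saline. Incubated 72 h at 37 °C, 5% CO2, humidified. Cells counted with a Coulter counter. IC50 taken from 1 or 2 experiments.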

Series [1] can be described thus: Relative maximal velocity (Vmax) as folylpolyglutamate synthetase substrate of the compound. Type of series: ADME.
Series [2] in a line: Ratio of relative Vmax to that of Km values. It is filed as ADME.

Each structure is given as a SMILES string.

In the series on L1210, `NC(=O)c1nc(CNc2ccc(C(=O)NC(CCC(=O)O)C(=O)O)cc2)cnc1N` (stereo not given) showed an IC50 of 5.5 µM. Besides, the “Relative Vmax” value in series [1] came to 0.99. Further, the Ratio in series [2] was 1.52.

As for `Nc1nc2ncc(CNc3ccc(C(=O)N[C@@H](CCC(=O)O)C(=O)O)cc3)nc2c(=O)[nH]1` [FOLIC ACID], the “Relative Vmax” value in series [1] came to 1. Moreover, the Ratio in series [2] is listed as 1.

In the series on L1210, `NC(=O)c1nc(CN(C=O)c2ccc(C(=O)NC(CCC(=O)O)C(=O)O)cc2)cnc1N` (stereo not given) had a 50% inhibitory concentration (IC50) of 85 µM. Besides, the “Relative Vmax” value in series [1] is recorded as 1.84. For the same compound, the Ratio in series [2] came out at 2.6.

As to `CN(Cc1cnc2nc(N)nc(N)c2n1)c1ccc(C(=O)N[C@@H](CCC(=O)O)C(=O)O)cc1` [METHOTREXATE], the “Relative Vmax” value in series [1] was 0.99. The Ratio in series [2] is listed as 0.9.

`N#Cc1nc(CNc2ccc(C(=O)NC(CCC(=O)O)C(=O)O)cc2)cnc1N` (stereo not given) returned a 50% inhibitory concentration (IC50) with L1210 of 217 µM. Also, the “Relative Vmax” value in series [1] is 1.06. Besides, in series [2], the Ratio is recorded as 0.7.

As for `Nc1nc(N)c2nc(CNc3ccc(C(=O)N[C@@H](CCC(=O)O)C(=O)O)cc3)cnc2n1` [AMINOPTERIN], the “Relative Vmax” value in series [1] is recorded as 1.59. In addition, the Ratio in series [2] is given as 10.1.

The term IC50 denotes the midpoint of a concentration-inhibition curve. The low end stands for higher potency, the high end for lower potency.
